OXTR agonist – activates the human oxytocin receptor. CHO-OTR cells, Fluo-8 calcium fluorescence; normalized: DMSO 0%, oxytocin 100%. activation, % at 3 µM. 0.32% of 320,000 active. AID 2435;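 active means activation above the mean of all tested compounds plus 3 SD, cutoff set per screening run, cut at about 20% in these data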;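 further: peak over basal fluorescence ratio from a 100 s FLIPR kinetic read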
TAAR1 antag – antagonists of human TAAR1; AID 624466; 1.5% of 360,000 active; Q96RJ0; inhibition, % at 3 µM; CHO RD-HGA16 TAAR1, Fluo-8 calcium fluorescence, antagonist;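 active means inhibition above a per-plate cutoff, the mean inhibition of test compounds on that plate plus 3 SD, cut at about 49% in these data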
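Test system: RD-HGA16 CHO cells with stable hTAAR1 and Gα16 / Probe or stimulus: EC80 β-phenethylamine stimulus / Times: seeding 17-24 h prior, 75-min 37 °C, 30-min RT dye loading / Detection: Fluo-8 calcium-sensitive fluorescence / Read-out basis: % inhibition scaled between DMSO and EC80 PEA controls / Repeats: singlicate, one well per test compound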
V1R ag counter – V1a receptor agonism, counter-screen for OXTR agonists. CHO-V1R cells, Fluo-8 calcium fluorescence, agonist mode; 0% DMSO, 100% 3 nM vasopressin. AID 2797. activation, % at 3 µM. 0.25% of 320,000 active. P37288;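 active means activation above the mean activation of all tested compounds plus 3 SD, per screening run, cut at about 20% in these data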;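 further: signal is peak over basal fluorescence ratio across a 100 second FLIPR read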
Target sequence (P37288 whole entry, looked up): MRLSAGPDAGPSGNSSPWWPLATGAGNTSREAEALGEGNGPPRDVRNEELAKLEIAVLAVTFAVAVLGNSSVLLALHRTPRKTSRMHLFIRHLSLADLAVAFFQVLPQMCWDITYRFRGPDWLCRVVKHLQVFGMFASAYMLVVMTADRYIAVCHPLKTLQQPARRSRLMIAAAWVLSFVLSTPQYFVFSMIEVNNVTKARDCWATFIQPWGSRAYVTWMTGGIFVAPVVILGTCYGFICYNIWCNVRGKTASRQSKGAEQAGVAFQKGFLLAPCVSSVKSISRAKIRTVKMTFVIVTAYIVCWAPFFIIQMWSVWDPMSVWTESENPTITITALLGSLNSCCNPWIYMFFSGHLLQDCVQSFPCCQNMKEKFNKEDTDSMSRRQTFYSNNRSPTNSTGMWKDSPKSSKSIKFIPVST
OXTR potentiate – potentiators of human oxytocin receptor; P30559; CHO-OTR cells, Fluo-8 calcium fluorescence, potentiator mode; 0% = oxytocin EC15, 100% = EC100; activation, % at 3 µM; 0.061% of 320,000 active; AID 2445;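 active means activation above that plate's cutoff, the mean activation of tested compounds plus 3 SD, cut at about 6.6% in these data, passing the limit was not always enough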
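Assay system: CHO cell line stably expressing human OTR. Reagent: EC15 oxytocin agonist. Dosing: single dose, 3.0 µM nominal final compound concentration. Timing: compound 6 min at room temperature before oxytocin, 100 s read. Signal: kinetic Fluo-8 calcium fluorescence. Controls: oxytocin EC15 low and EC100 high.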
TAAR1 ag – human TAAR1 agonism. Q96RJ0. CHO RD-HGA16 TAAR1, Fluo-8 calcium fluorescence; vehicle wells 0%, saturating PEA agonist 100%. activation, % at 3 µM. 0.99% of 360,000 active. AID 624467;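 active means activation above the mean activation of all test compounds in the run plus 3 SD, cut at about 38% in these data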
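Test system: RD-HGA16 (CHO) cells co-expressing Gα16 and hTAAR1 / Benchmarks: DMSO vehicle as 0%, PEA at EC100 as 100% / Repeats: no replicates (n 1) / Measure: % activation from peak over basal fluorescence ratio, DMSO-to-PEA scaled / Timing: 17-24 h plating, Fluo-8 75 min 37 °C, 30 min RT / Technique: kinetic Fluo-8 calcium fluorescence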
TAAR1 ag confirm – human TAAR1 agonism, confirmed | 82% of 2,400 active | shares compounds with TAAR1 ag | CHO RD-HGA16 TAAR1, Fluo-8 calcium fluorescence; scaled: DMSO 0%, maximal phenethylamine 100% | activation, % at 3 µM;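 active means activation above a cutoff set at the run's mean compound activation plus 3 SD, cut at about 39% in these data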
Ga16 nonsel ag – nonselective agonism, TAAR1 counter-screen. shares compounds with TAAR1 ag. CHO-Ga16 parental, Fluo-8 calcium fluorescence; normalized to maximal ATP response, DMSO zero. activation, % at 3 µM. 50% of 2,400 active. AID 651787;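 active means activation above the run cutoff, the mean activation over all tested wells plus 3 SD, cut at about 12% in these data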
TAAR1 desens – counter-screen for human TAAR1 agonists: agonists that desensitize TAAR1 | shares compounds with TAAR1 ag | CHO RD-HGA16 hTAAR1, Fluo-8 calcium, beta-PEA response inhibition | inhibition, % at 3 µM | 46% of 2,400 active;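 active means inhibition above the run cutoff, the mean inhibition of all test compounds plus 3 SD, cut at about 49% in these data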;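 further: beta-PEA stimulus applied at its EC80; loss of beta-PEA calcium signal after compound pretreatment read as receptor desensitization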
Ga16 nonsel ant – nonselective Ga16 antagonist in TAAR1 agonist counter-screen; AID 651952; shares compounds with TAAR1 ag; 39% of 2,400 active; inhibition, % at 3 µM; CHO-Ga16 ATP-induced calcium, Fluo-8 fluorescence;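 active means inhibition above the plate's mean compound inhibition plus 3 SD, computed per plate, cut at about 22% in these data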
Large screens that a line does not name were inactive (follow-up assays come after a bar, where shown). This is a sample that favours compounds with a hit; in the whole collection about 2.3% have one here.

COc1ccc(Cc2nnc(SCC(=O)N3CCc4ccccc4C3)o2)cc1	TAAR1 ag 55 | TAAR1 ag confirm 75 | Ga16 nonsel ag inactive | TAAR1 desens inactive | Ga16 nonsel ant inactive
CCCCC(=O)NNC(=S)NC(=O)c1ccc(C)cc1	TAAR1 ag 98 | TAAR1 ag confirm 83 | Ga16 nonsel ag 82 | TAAR1 desens inactive | Ga16 nonsel ant 40
O=C(COC(=O)/C=C/c1cccc(C(F)(F)F)c1)NCc1cccs1	TAAR1 antag 66, TAAR1 ag 79 | TAAR1 ag confirm 66 | Ga16 nonsel ag 44 | TAAR1 desens inactive | Ga16 nonsel ant inactive
CCc1cc(=O)[nH]c(SCC(=O)N2CCCC2)n1	none
CC1C(c2ccccc2)OCCN1C(=S)Nc1ccc(S(=O)(=O)N2CCCCC2)cc1 (stereo not given)	TAAR1 ag 55 (no result: OXTR agonist, V1R ag counter, OXTR potentiate) | TAAR1 ag confirm 56 | Ga16 nonsel ag inactive | TAAR1 desens inactive | Ga16 nonsel ant 32
O=C(Nc1ccc(N2CCOCC2)cc1)c1cc(-c2ccncc2)nc2ccccc12	none
COc1ccc(N(C)S(=O)(=O)c2cccc(C(=O)Nc3ccc4c(c3)OCCO4)c2)cc1	none
CCCN1CCN(CCCNC(=O)CN2C(=O)c3cccnc3Oc3ccc(C)cc32)CC1	none
COC(=O)[C@]12C[C@H](CC(=O)NCCc3ccccc3OC)C(=O)N(Cc3ccc4c(c3)OCO4)C1=C[C@H](C(C)(C)C)O[C@@H]2C	none (no result: OXTR agonist, V1R ag counter, OXTR potentiate)
COc1ccc(CNC(=O)CN(Cc2ccc(Cl)cc2)S(=O)(=O)c2ccccc2)cc1	none
Cc1ccc(OCCn2ccnc2)c([N+](=O)[O-])c1	none
O=C1CSC(c2cccs2)N1c1nncs1 (stereo not given)	none (no result: OXTR agonist, V1R ag counter, OXTR potentiate)
COC(=O)[C@]12CCCCC=C1N(CCc1ccc(OC)c(OC)c1)C(=O)[C@H](CC(=O)N1CCCC1)C2	none (no result: OXTR agonist, V1R ag counter, OXTR potentiate)
COc1cc(C(=O)NNC(=S)NC(=O)c2ccc(Cl)cc2)cc(OC)c1OC	OXTR agonist 37, TAAR1 antag 86, V1R ag counter 34, TAAR1 ag 141 | TAAR1 ag confirm 93 | Ga16 nonsel ag 84 | TAAR1 desens 67 | Ga16 nonsel ant 43
Cc1ccc(CNc2nc(NCC3CC3)nc3ccsc23)c(C)c1	none (no result: OXTR agonist, V1R ag counter, OXTR potentiate)
CCOC(=O)[C@]12CCC=C1N(Cc1ccc3c(c1)OCO3)C(=O)[C@H](CC(=O)NCCc1ccccc1OC)C2	TAAR1 ag 60 (no result: OXTR agonist, V1R ag counter, OXTR potentiate) | TAAR1 ag confirm 91 | Ga16 nonsel ag inactive | TAAR1 desens 76 | Ga16 nonsel ant inactive
Cn1c(C(=O)OCC(=O)NCCc2ccccc2)cc2sccc21	TAAR1 ag 98.2 | TAAR1 ag confirm inactive | Ga16 nonsel ag inactive | TAAR1 desens inactive | Ga16 nonsel ant inactive
Cc1ccc(N2CN(CCC3=CCCCC3)CNC2=S)cc1	TAAR1 ag 49 | TAAR1 ag confirm 56 | Ga16 nonsel ag inactive | TAAR1 desens inactive | Ga16 nonsel ant inactive
Cc1ccnc(NC(=O)C2CCN(S(=O)(=O)c3ccc(Cl)c(C(F)(F)F)c3)CC2)c1	none
CC1(C)CN2C(=O)c3ccccc3C2(C)S1 (stereo not given)	none
COc1cccc(-c2ccc(NC(=O)C3CCCN(Cc4cnc(N(C)C)s4)C3)cc2)c1 (stereo not given)	TAAR1 ag 63 | TAAR1 ag confirm 64 | Ga16 nonsel ag 33 | TAAR1 desens inactive | Ga16 nonsel ant inactive
O=C(O)[C@H]1CCCC[C@H]1C(=O)NCCc1ccccc1	TAAR1 antag 85, TAAR1 ag 85 | TAAR1 ag confirm 97 | Ga16 nonsel ag inactive | TAAR1 desens 92 | Ga16 nonsel ant inactive
Cc1ccccc1C(=O)NNC(=S)NC(=O)COc1ccccc1	none
Cc1ccc(S(=O)(=O)n2nc(OC(=O)c3cccc(F)c3)cc2N)cc1	TAAR1 ag 103 | TAAR1 ag confirm 56 | Ga16 nonsel ag 38 | TAAR1 desens inactive | Ga16 nonsel ant inactive
Cc1cc2nc(NCCCO)n(CC(=O)c3cc(C(C)(C)C)c(O)c(C(C)(C)C)c3)c2cc1C	TAAR1 ag 49 | TAAR1 ag confirm 53 | Ga16 nonsel ag 30 | TAAR1 desens inactive | Ga16 nonsel ant 34
COC(=O)C1(C)NC(c2ccc(O)cc2)C2C(=O)N(c3ccc(F)cc3)C(=O)C21 (stereo not given)	none
O=C(Nc1cccc(-c2cnc3ccccc3n2)c1)c1ccncc1	none
O=C(CCN1CCOCC1)c1ccc2c(c1)OCCO2	none

From PubChem BioAssay
